Measurements taken from ChEMBL document CHEMBL1121502, “Antiallergy activity of 10-oxo-10-H-pyridazino[6,1-b]quinazoline-2-carboxylic acids” (1980).

Experiments:
Type in all cases: functional
Rattus norvegicus [1] = assay: Antiallergy activity is evaluated for its ability to inhibit passive cutaneous anaphylaxis (PCA) in rats, dosed perorally; details: po
Summary of the method: (§1)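 Antiserum dilutions were injected intradermally at several back sites. 48 h later, rats were challenged i.v. with 1 mg ovalbumin in 1 mL saline containing 0.25% Evans blue. Diameter was plotted against relative antiserum concentration, and the least-squares line was extrapolated to zero antiserum. Groups of five animals were used.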

Rattus norvegicus [2] = assay: Antiallergic activity is evaluated for its ability to inhibit reaginic passive cutaneous anaphylaxis (PCA) in rats dosed intravenously; details: iv; summary of the method: as §1
Rattus norvegicus [3] = assay: Antiallergic activity is evaluated for its ability to inhibit reaginic passive cutaneous anaphylaxis (PCA) in rats dosed at 5 mg/kg intravenously; details: ip, in the assay text read “intraperitoneally” for “intravenously”; summary of the method: as §1
Rattus norvegicus [4] = assay: Antiallergic activity is evaluated for its ability to inhibit reaginic passive cutaneous anaphylaxis (PCA) in rats dosed at 0.5 mg/kg intravenously; details: route intravenous; summary of the method: as §1
Rattus norvegicus [5] = assay: Antiallergic activity is evaluated for its ability to inhibit reaginic passive cutaneous anaphylaxis (PCA) in rats dosed intravenously; Value ranges from 1-2; details: iv; summary of the method: as §1
Rattus norvegicus [6] = assay: Antiallergic activity is evaluated for its ability to inhibit reaginic passive cutaneous anaphylaxis (PCA) in rats dosed perorally; details: po; summary of the method: as §1

SMILES	inhibition in vivo at 5 mg/kg (Rattus norvegicus [3])	inhibition in vivo at 0.5 mg/kg (Rattus norvegicus [4])	also measured
Cc1ccc2nc3ccc(C(=O)O)cn3c(=O)c2c1	–	–	ED50 (Rattus norvegicus [1]): 0.7 mg/kg; ED50 (Rattus norvegicus [2]): 0.05 mg/kg
O=C(O)c1ccc2nc3ccc(Cl)nn3c(=O)c2c1	0%	–	–
O=C(O)c1ccc2nc3ccccc3c(=O)n2n1	–	76%	–
O=C(O)c1ccc2c(=O)n3nc(Cl)ccc3nc2c1	0%	–	–
COC(=O)c1ccc2c(=O)n3nc(Cl)ccc3nc2c1	0%	–	–
COC(=O)c1ccc2nc3ccc(Cl)nn3c(=O)c2c1	6%	–	–
Cc1ccc2c(=O)n3nc(C(=O)O)ccc3nc2c1	–	32%	–
Cc1ccc2nc3ccc(C(=O)O)nn3c(=O)c2c1	–	0%	–
O=C(O)c1ccc2nc3cc4ccccc4cc3c(=O)n2n1	–	36%	–
COc1ccc2nc3ccc(C(=O)O)nn3c(=O)c2c1	–	8%	–
O=C(O)c1ccc2nc3ccc(Cl)cc3c(=O)n2n1	–	91%	–
O=C([O-])c1cc(=O)c2c(OCC(O)COc3cccc4oc(C(=O)[O-])cc(=O)c34)cccc2o1.[Na+].[Na+] [CROMOLYN SODIUM]	–	–	ED50 (Rattus norvegicus [5]): 1 mg/kg
O=C1c2ccccc2S(=O)(=O)c2cc(-c3nn[nH]n3)ccc21 [DOXANTRAZOLE]	–	–	ED50 (Rattus norvegicus [6]): 5 mg/kg; ED50 (Rattus norvegicus [2]): 1 mg/kg
